Measurements as given in ChEMBL document CHEMBL3421570, “Combinatorial Libraries As a Tool for the Discovery of Novel, Broad-Spectrum Antibacterial Agents Targeting the ESKAPE Pathogens” (J Med Chem, 2015).
≈ marks a conversion by molar mass, not a printed value. Calls of active or inactive are those of the source. No cut-off for these calls is given here.

How the values were obtained:
Staphylococcus aureus [1] = experiment: Bactericidal activity against methicillin-resistant Staphylococcus aureus assessed as cell survival recovery at 200 uM measured after drug wash out after 120 mins by time kill assay; type: functional; settings: 2 h
In short: (§1)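 MRSA from stationary phase was regrown 3 h in TSB and seeded at OD600 0.5. […] After 120 min, cells were centrifuged and washed, serially diluted and plated for CFU. Percent recovery is relative to no-drug controls.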

Staphylococcus aureus [2] = experiment: Effect on bacterial density of methicillin-resistant Staphylococcus aureus at 200 uM measured over 2 hrs period by time kill assay; type: functional, organism-based
Staphylococcus aureus [3] = experiment: Induction of bacterial cell lysis in methicillin-resistant Staphylococcus aureus assessed as cell recovery at 2% by time kill assay; type: functional
Staphylococcus aureus [4] = experiment: Bactericidal activity against methicillin-resistant Staphylococcus aureus assessed as cell survival recovery at 2% measured after drug wash out after 120 mins by time kill assay; type: functional; in short: as §1
Klebsiella pneumoniae [5] = experiment: Bactericidal activity against Klebsiella pneumoniae after 24 hrs; type: functional
Enterococcus faecium [6] = experiment: Antimicrobial activity against Enterococcus faecium assessed as inhibition of microbial growth at 45 uM after 24 hrs; type: functional, organism-based
In short: (§2)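 Broth microdilution single-concentration read: overnight cultures diluted 1:1000, compound in DMF (≤2.0%) added, 37°C for 24 h, growth inhibition scored visually by lack of turbidity; triplicate. Gram-positives grown in TSB, Gram-negatives in LB.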

Acinetobacter baumannii [7] = experiment: Bactericidal activity against Acinetobacter baumannii after 24 hrs; type: functional
Staphylococcus aureus [8] = experiment: Bactericidal activity against Staphylococcus aureus after 24 hrs; type: functional
[9] = Selectivity index, ratio of IC50 for human A549 cells to MIC for Acinetobacter baumannii
Enterococcus faecium [10] = experiment: Antimicrobial activity against Enterococcus faecium assessed as inhibition of microbial growth after 24 hrs; type: functional
In short: (§3)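 Broth microdilution against multidrug-resistant clinical ESKAPE isolates. Overnight cultures (TSB for Gram-positives, LB for Gram-negatives) diluted 1:1000 in fresh medium, compound in DMF (≤2.0% DMF) added at decreasing concentrations, 37°C.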

Acinetobacter baumannii [11] = experiment: Antimicrobial activity against Acinetobacter baumannii assessed as inhibition of microbial growth after 24 hrs; type: functional; in short: as §3
Enterococcus faecium [12] = experiment: Bactericidal activity against Enterococcus faecium after 24 hrs; type: functional
Klebsiella pneumoniae [13] = experiment: Ratio of MIC for Klebsiella pneumoniae measured after 8 cycle passage to MIC for wild type Klebsiella pneumoniae; type: functional
Enterobacter cloacae [14] = experiment: Antimicrobial activity against Enterobacter cloacae assessed as inhibition of microbial growth at 45 uM after 24 hrs; type: functional, organism-based; in short: as §2
Pseudomonas aeruginosa [15] = experiment: Antibiofilm activity against Pseudomonas aeruginosa incubated for 24 hrs followed by biofilm resuspension in PBS and measured after 24 hrs; type: functional
In short: (§4)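 Biofilms grown 24 h in 96-well plates from overnight cultures standardized to OD600 0.5 in fresh medium (human serum only for S. aureus; TSB for Gram-positives, LB for Gram-negatives). Medium then replaced with fresh medium containing a concentration range above and below MIC, 37°C overnight. After 24 h biofilm resuspended in PBS, serially diluted, plated in duplicate, CFU counted after 24 h at 37°C. Activity relative to untreated; three technical replicates; MBEC50 reported.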

Klebsiella pneumoniae [16] = experiment: Antimicrobial activity against Klebsiella pneumoniae assessed as inhibition of microbial growth at 45 uM after 24 hrs; type: functional, organism-based; in short: as §2
Klebsiella pneumoniae [17] = experiment: Antimicrobial activity against Klebsiella pneumoniae assessed as inhibition of microbial growth after 24 hrs; type: functional; in short: as §3
Acinetobacter baumannii [18] = experiment: Antimicrobial activity against Acinetobacter baumannii assessed as inhibition of microbial growth at 45 uM after 24 hrs; type: functional, organism-based; in short: as §2
Staphylococcus aureus [19] = experiment: Antibiofilm activity against Staphylococcus aureus incubated for 24 hrs followed by biofilm resuspension in PBS and measured after 24 hrs; type: functional; in short: as §4
Enterobacter cloacae [20] = experiment: Antibiofilm activity against Enterobacter cloacae incubated for 24 hrs followed by biofilm resuspension in PBS and measured after 24 hrs; type: functional; in short: as §4
Enterobacter cloacae [21] = experiment: Ratio of MIC for Enterobacter cloacae measured after 8 cycle passage to MIC for wild type Enterobacter cloacae; type: functional
Enterobacter cloacae [22] = experiment: Induction of spontaneous mutation in Enterobacter cloacae at 2 to 10 MIC; type: functional, organism-based
Staphylococcus aureus [23] = experiment: Antimicrobial activity against Staphylococcus aureus assessed as inhibition of microbial growth at 45 uM after 24 hrs; type: functional, organism-based; in short: as §2
[24] = Selectivity index, ratio of IC50 for human A549 cells to MIC for Pseudomonas aeruginosa
Staphylococcus aureus [25] = experiment: Bactericidal activity against methicillin-resistant Staphylococcus aureus assessed as cell survival recovery at MIC measured after drug wash out after 120 mins by time kill assay; type: functional; in short: as §1
Enterobacter cloacae [26] = experiment: Antimicrobial activity against Enterobacter cloacae isolate 1446 assessed as inhibition of microbial growth in presence of 100 uM efflux pump inhibitor reserpine after 24 hrs; type: functional, organism-based
Staphylococcus aureus [27] = experiment: Antimicrobial activity against Staphylococcus aureus USA300 strain FPR3757 infected in mouse model of lethal peritonitis assessed as mouse survival at 2 uM, im dosed 1 hr post infection and measured after 5 days post infection; type: functional, organism-based
In short: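 Mice, six per group, infected i.p. with 1 × 10^8 CFU ml−1 S. aureus USA300 FPR3757 in PBS with 5% mucin. Compound given i.m. at 2 μM 1 h later; vehicle 45% w/v (2-hydroxypropyl)-β-cyclodextrin in water i.v.; vancomycin i.v. as control. Monitored twice daily for 5 days, pre-moribund animals euthanized. Survival compared by log-rank test.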

Acinetobacter baumannii [28] = experiment: Ratio of MIC for Acinetobacter baumannii measured after 8 cycle passage to MIC for wild type Acinetobacter baumannii; type: functional
Pseudomonas aeruginosa [29] = experiment: Antimicrobial activity against Pseudomonas aeruginosa assessed as inhibition of microbial growth at 45 uM after 24 hrs; type: functional, organism-based; in short: as §2
Enterobacter cloacae [30] = experiment: Bactericidal activity against Enterobacter cloacae after 24 hrs; type: functional
Pseudomonas aeruginosa [31] = experiment: Antimicrobial activity against Pseudomonas aeruginosa assessed as inhibition of microbial growth after 24 hrs; type: functional; in short: as §3
Enterococcus faecium [32] = experiment: Induction of spontaneous mutation in Enterococcus faecium at 2 to 10 MIC; type: functional, organism-based
Klebsiella pneumoniae [33] = experiment: Induction of spontaneous mutation in Klebsiella pneumoniae at 2 to 10 MIC; type: functional, organism-based
Staphylococcus aureus [34] = experiment: Ratio of MIC for Staphylococcus aureus measured after 8 cycle passage to MIC for wild type Staphylococcus aureus; type: functional
Pseudomonas aeruginosa [35] = experiment: Induction of spontaneous mutation in Pseudomonas aeruginosa at 2 to 10 MIC; type: functional, organism-based; settings: 2 to 10 x MIC
Staphylococcus aureus [36] = experiment: Induction of spontaneous mutation in Staphylococcus aureus at 2 to 10 MIC; type: functional, organism-based
Staphylococcus aureus [37] = experiment: Antimicrobial activity against Staphylococcus aureus assessed as inhibition of microbial growth after 24 hrs; type: functional; in short: as §3
Klebsiella pneumoniae [38] = experiment: Antibiofilm activity against Klebsiella pneumoniae incubated for 24 hrs followed by biofilm resuspension in PBS and measured after 24 hrs; type: functional; in short: as §4
A549 = experiment: Cytotoxicity against human A549 cells after 48 hrs by MTT assay; type: cell-based; settings: A549, 48 h
In short: (§5)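 A549 cells grown in F-12K with L-glutamine, 10% FBS, 1% penicillin-streptomycin, seeded at 1.0 × 10^5 ml−1, allowed to adhere 24 h (37°C, 5% CO2), then exposed to compound in 45% w/v (2-hydroxypropyl)-β-cyclodextrin vehicle for 48 h. MTT 4 h, formazan solubilized in DMSO, absorbance 540 nm. Percent recovery versus vehicle-only; IC50 derived; at least three independent experiments.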

Enterobacter cloacae [39] = experiment: Antimicrobial activity against Enterobacter cloacae assessed as inhibition of microbial growth after 24 hrs; type: functional; in short: as §3
[40] = Selectivity index, ratio of IC50 for human A549 cells to MIC for Klebsiella pneumoniae
Acinetobacter baumannii [41] = experiment: Antibiofilm activity against Acinetobacter baumannii incubated for 24 hrs followed by biofilm resuspension in PBS and measured after 24 hrs; type: functional; in short: as §4
[42] = Induction of hemolysis in human RBC at 10 uM incubated for 15 mins; type: cell-based, Erythrocyte; settings: red blood cells, read-out: Activity
In short: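 Human RBCs from whole blood, resuspended 20% v/v in HA buffer (NaCl, CaCl2), compound 10 μM, 15 min at 37°C. Centrifuged 5,500 g for 1 min, supernatant OD543 read. Percent hemolysis against DMF vehicle (0%) and 1.0% Triton X-100 (100%); triplicate.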

[43] = Selectivity index, ratio of IC50 for human A549 cells to MIC for Enterobacter cloacae
[44] = Cytotoxicity against human A549 cells assessed as cell viability recovery up to 225 uM after 48 hrs by MTT assay; type: cell-based; settings: read-out: Activity; in short: as §5
[45] = Selectivity index, ratio of IC50 for human A549 cells to MIC for Enterococcus faecium
Acinetobacter baumannii [46] = experiment: Induction of spontaneous mutation in Acinetobacter baumannii at 2 to 10 MIC; type: functional, organism-based
Enterococcus faecium [47] = experiment: Antibiofilm activity against Enterococcus faecium incubated for 24 hrs followed by biofilm resuspension in PBS and measured after 24 hrs; type: functional; in short: as §4
Pseudomonas aeruginosa [48] = experiment: Bactericidal activity against Pseudomonas aeruginosa after 24 hrs; type: functional
Staphylococcus aureus [49] = experiment: Effect on bacterial density of methicillin-resistant Staphylococcus aureus at MIC measured over 2 hrs period by time kill assay; type: functional, organism-based
[50] = Selectivity index, ratio of IC50 for human A549 cells to MIC for Staphylococcus aureus
[51] = Cytotoxicity against human A549 cells assessed as cell viability recovery at 45 uM after 48 hrs by MTT assay; type: cell-based; settings: read-out: Activity; in short: as §5
Staphylococcus aureus [52] = experiment: Bactericidal activity against methicillin-resistant Staphylococcus aureus at MIC measured after drug wash out after 120 mins by time kill assay; type: functional; in short: as §1

## C[C@H]1c2cccc(O)c2C(=O)C2=C(O)[C@]3(O)C(=O)C(C(N)=O)=C(O)[C@@H](N(C)C)[C@@H]3[C@@H](O)[C@@H]21 [DOXYCYCLINE]
Staphylococcus aureus [1]
  survival at 200 µM: 92%
Staphylococcus aureus [2]
  Activity: inactive

## CCCCCCCCCCCCOS(=O)(=O)[O-].[Na+] [SODIUM LAURYL SULFATE]
Staphylococcus aureus [3]
  Activity: 52%
Staphylococcus aureus [4]
  Survival: 0%

## CCCCCCCN1C(=N)N(CCCC[C@H]2CNC(=N)N2CCc2cccc(C(F)(F)F)c2)C[C@@H]1CC1CCCCC1
Klebsiella pneumoniae [5]
  MBC90: 2.2 µM (≈ 1.3 µg/mL)
Enterococcus faecium [6]
  growth inhibition (GI): Active
Acinetobacter baumannii [7]
  MBC90: 3.2 µM (≈ 1.89 µg/mL)
Staphylococcus aureus [8]
  MBC90: 3.3 µM (≈ 1.95 µg/mL)
[9]
  Selectivity Index: 43
Enterococcus faecium [10]
  MIC: 1.5 µM
Acinetobacter baumannii [11]
  MIC: 1.5 µM
Enterococcus faecium [12]
  MBC90: 3.3 µM (≈ 1.95 µg/mL)
Klebsiella pneumoniae [13]
  Ratio: <=8
Enterobacter cloacae [14]
  growth inhibition (GI): Active
Pseudomonas aeruginosa [15]
  MBEC50: 46 µM
Klebsiella pneumoniae [16]
  growth inhibition (GI): Active
Klebsiella pneumoniae [17]
  MIC: 1.5 µM
Acinetobacter baumannii [18]
  growth inhibition (GI): Active
Staphylococcus aureus [19]
  MBEC50: 4.4 µM
Enterobacter cloacae [20]
  MBEC50: 15 µM
Enterobacter cloacae [21]
  Ratio: <=8
Enterobacter cloacae [22]
  Activity: inactive
Staphylococcus aureus [23]
  growth inhibition (GI): Active
[24]
  Selectivity Index: 43
Staphylococcus aureus [25]
  Survival: 0.2%
Enterobacter cloacae [26]
  growth inhibition (GI): Active
Staphylococcus aureus [27]
  Activity: Active
Acinetobacter baumannii [28]
  Ratio: <=8
Pseudomonas aeruginosa [29]
  growth inhibition (GI): Active
Enterobacter cloacae [30]
  MBC90: 6.4 µM (≈ 3.78 µg/mL)
Pseudomonas aeruginosa [31]
  MIC: 1.5 µM
Enterococcus faecium [32]
  Activity: inactive
Klebsiella pneumoniae [33]
  Activity: inactive
Staphylococcus aureus [34]
  Ratio: 4
Pseudomonas aeruginosa [35]
  Activity: inactive
Staphylococcus aureus [36]
  Activity: inactive
Staphylococcus aureus [37]
  MIC: 1.5 µM
Klebsiella pneumoniae [38]
  MBEC50: 4.8 µM
A549
  IC50: 66 µM
Enterobacter cloacae [39]
  MIC: 1.5 µM
[40]
  Selectivity Index: 43
Acinetobacter baumannii [41]
  MBEC50: 13 µM
[42]
  hemolysis at 0.25 h, 10 µM: 0.34%
[43]
  Selectivity Index: 43
[44]
  viability at 48 h: ≥ 33%
[45]
  Selectivity Index: 43
Acinetobacter baumannii [46]
  Activity: inactive
Enterococcus faecium [47]
  MBEC50: 26 µM
Pseudomonas aeruginosa [48]
  MBC90: 14 µM (≈ 8.27 µg/mL)
Staphylococcus aureus [49]
  Activity: inactive
[50]
  Selectivity Index: 43
[51]
  viability at 48 h, 45 µM: > 60%
Staphylococcus aureus [52]
  fold change (FC): 2.5
